Data set [1] can be described thus: Volume of distribution at steady state in Sprague-Dawley rat at 1 mg/kg administered by intravenous infusion for 1 hr. It is filed as ADME, organism-based. The arrangement: dose 1 mg/kg, route intravenous. The settings on record: in vivo, read-out: Vdss.
In data set [2] the target is T1, Thromboxane A2 receptor (Homo sapiens, UniProt P21731).
T1 sequence (P21731 whole entry): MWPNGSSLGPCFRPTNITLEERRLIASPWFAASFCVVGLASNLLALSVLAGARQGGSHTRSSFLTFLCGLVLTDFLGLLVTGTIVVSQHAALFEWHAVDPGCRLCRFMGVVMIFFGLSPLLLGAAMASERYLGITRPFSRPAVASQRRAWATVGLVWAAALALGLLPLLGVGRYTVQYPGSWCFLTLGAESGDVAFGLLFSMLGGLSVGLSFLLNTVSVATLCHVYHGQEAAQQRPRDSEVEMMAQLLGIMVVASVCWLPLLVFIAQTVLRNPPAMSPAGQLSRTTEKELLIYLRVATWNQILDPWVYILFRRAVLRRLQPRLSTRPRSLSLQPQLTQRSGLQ
Briefly: Inhibition of TP receptor.

In data set [3] the target is Prostaglandin E2 receptor EP4 subtype (Homo sapiens, UniProt P35408). The experiment in a line: Inhibition of EP4 receptor.
Sequence of Prostaglandin E2 receptor EP4 subtype (P35408 whole entry): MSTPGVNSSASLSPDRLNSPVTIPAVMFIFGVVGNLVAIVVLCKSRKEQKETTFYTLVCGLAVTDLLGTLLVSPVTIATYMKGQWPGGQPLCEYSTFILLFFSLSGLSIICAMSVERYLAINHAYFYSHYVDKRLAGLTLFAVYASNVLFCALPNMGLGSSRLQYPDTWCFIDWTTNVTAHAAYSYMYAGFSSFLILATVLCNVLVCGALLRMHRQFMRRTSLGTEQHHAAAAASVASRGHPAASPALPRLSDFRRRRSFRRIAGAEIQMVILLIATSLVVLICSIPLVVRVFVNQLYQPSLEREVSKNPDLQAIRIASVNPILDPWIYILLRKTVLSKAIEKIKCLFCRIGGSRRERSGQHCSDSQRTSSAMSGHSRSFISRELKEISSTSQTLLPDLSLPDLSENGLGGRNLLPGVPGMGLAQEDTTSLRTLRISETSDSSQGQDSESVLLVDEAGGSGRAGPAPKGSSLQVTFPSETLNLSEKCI
The target of data set [4] is T2, Prostaglandin E2 receptor EP3 subtype (Homo sapiens, UniProt P43115).
T2 sequence (P43115 whole entry): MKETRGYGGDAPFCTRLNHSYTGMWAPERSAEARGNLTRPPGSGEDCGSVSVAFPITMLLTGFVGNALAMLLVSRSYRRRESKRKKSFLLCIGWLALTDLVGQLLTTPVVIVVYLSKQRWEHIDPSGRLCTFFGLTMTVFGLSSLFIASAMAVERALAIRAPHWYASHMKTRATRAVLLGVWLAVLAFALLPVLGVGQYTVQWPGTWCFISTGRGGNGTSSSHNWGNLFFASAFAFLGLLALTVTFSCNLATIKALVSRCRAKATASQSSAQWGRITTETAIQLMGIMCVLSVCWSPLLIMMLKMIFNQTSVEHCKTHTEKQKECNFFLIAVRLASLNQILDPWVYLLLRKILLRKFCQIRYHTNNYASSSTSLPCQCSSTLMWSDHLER
The experiment in a line: Inhibition of EP3 receptor by FLIPR assay.

For data set [5], the target named is T3, Prostaglandin E2 receptor EP1 subtype (Homo sapiens, UniProt P34995).
T3 sequence (P34995 whole entry): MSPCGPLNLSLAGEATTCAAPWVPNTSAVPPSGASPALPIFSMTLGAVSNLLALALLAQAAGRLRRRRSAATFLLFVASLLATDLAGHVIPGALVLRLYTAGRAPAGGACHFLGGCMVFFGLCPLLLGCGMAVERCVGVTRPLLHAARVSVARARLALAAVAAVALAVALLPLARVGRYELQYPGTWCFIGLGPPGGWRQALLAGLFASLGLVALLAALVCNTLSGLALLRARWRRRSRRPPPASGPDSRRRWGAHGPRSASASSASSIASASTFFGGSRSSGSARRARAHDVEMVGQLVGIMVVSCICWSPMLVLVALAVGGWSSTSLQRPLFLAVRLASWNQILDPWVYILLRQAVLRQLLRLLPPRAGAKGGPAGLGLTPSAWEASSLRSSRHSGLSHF
Briefly: Antagonist activity at human recombinant EP1 receptor expressed in CHO cells assessed as luciferase activity by Schild assay. The note with it: read-out: pA2 (converted). It is filed as functional, cell-based.

The nature of data set [6]: Solubility in FeSSIF after 0.5 hrs. The class given is physicochemical. The method in brief:
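Solubility determined in water, FaSSIF and FeSSIF, all read at the 0.5 h time point.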

The nature of data set [7]: Drug level in mouse blood at 0.5 mg/kg/hr administered by infusion for 12 hrs. The class given is ADME, organism-based. The note with it: intravenous, read-out: Drug uptake. The method in brief:
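Steady-state 12 h infusion at 5 mL/kg/h to reach a target dose of 0.5 mg/kg/h; blood and brain concentrations measured. Data are the mean from three animals.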

Data set [8] is described as follows: Permeability from apical to basolateral side of dog MDCK2 cells over expressing MDR1 after 1 hr. The class given is ADME, cell-based, Canis lupus familiaris, MDCK-II. The settings on record: MDCK-MDR1, read-out: permeability. The method in brief:
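MDCKII-MDR1 Pgp permeability assay; apical-to-basolateral Pexact permeability in nm/s, with efflux ratio also determined.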

Data set [9] can be described thus: Ratio of drug level in brain to blood in complete Freund's adjuvant-induced rat inflammatory pain model at 3 mg/kg, po administered after 23 hrs of adjuvant challenge measured after 1 hr. The arrangement: dose 3 mg/kg, route oral. The class given is ADME, organism-based. The settings on record: brain and blood. Put shortly: (§1)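 Rat CFA inflammatory pain model: oral dosing at 1, 3 or 10 mg/kg 23 h after intraplantar adjuvant; blood and brain sampled 1 h post-dose from the same animal; Br:Bl ratio is the mean from three animals.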

Data set [10] is described as follows: Half life in Beagle dog at 1 mg/kg administered by intravenous infusion for 1 hr. It is filed as ADME, organism-based, Canis lupus familiaris. The arrangement: dose 1 mg/kg, route intravenous. The note with it: in vivo. The method in brief:
(§2)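 Intravenous administration as a 1 h infusion of a 1 mg/kg dose. Rats were male Sprague-Dawley; dogs were beagle; monkeys were cynomolgus. Blood clearance, Vss and half-life determined.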

A short description of data set [11]: Half life in Sprague-Dawley rat at 1 mg/kg administered by intravenous infusion for 1 hr. It is filed as ADME, organism-based. The arrangement: dose 1 mg/kg, route intravenous. The settings on record: in vivo. Put shortly:
as §2

Data set [12] is described as follows: Drug level in Landrace pig brain at 0.5 mg/kg/hr administered by infusion for 1 hrs. The settings on record: intravenous, read-out: Drug uptake. The class given is ADME, organism-based, Sus scrofa. Put shortly:
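Landrace pig given a 1 h infusion; blood and brain concentrations measured in a single animal.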

Data set [13] can be described thus: Oral bioavailability in Sprague-Dawley rat at 3 mg/kg. It is filed as ADME, organism-based. The settings on record: in vivo. The method in brief:
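Single oral dose of 3 mg/kg in 1% (w/v) methylcellulose vehicle. Rats were male Sprague-Dawley; dogs were beagle. Bioavailability (Fpo) determined.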

In data set [14] the target is Cytochrome P450 2C9 (Homo sapiens, UniProt P11712). Briefly: Inhibition of human CYP2C9. The class given is ADME. Put shortly:
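Inhibition of metabolism of fluorometric substrates (Cypex protocol); IC50 values are the mean of three experiments ± standard deviation.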

Data set [15] can be described thus: Ratio of drug level in brain to blood in complete Freund's adjuvant induced rat inflammatory pain model at 10 mg/kg, po bid for 5 days measured after 1 hr on day 5.
Data set [16] is described as follows: Ratio of drug level in brain to blood in complete Freund's adjuvant-induced rat inflammatory pain model at 1 mg/kg, po administered after 23 hrs of adjuvant challenge measured after 1 hr. The class given is ADME, organism-based. The arrangement: dose 1 mg/kg, route oral. The note with it: brain and blood. The method in brief: as §1
A short description of data set [17]: Clearance in cynomolgus monkey blood at 1 mg/kg administered by intravenous infusion for 1 hr. It is filed as ADME, organism-based, Macaca fascicularis. The arrangement: dose 1 mg/kg, route intravenous. The method in brief: as §2
Data set [18] in a line: Drug level in blood of complete Freund's adjuvant induced rat inflammatory pain model at 10 mg/kg, bid measured after 1 hr on day 5. The arrangement: dose 10 mg/kg. The settings on record: read-out: Drug uptake. The class given is ADME, organism-based. The method in brief: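 Satellite group dosed at 10 mg/kg b.i.d. for 5 days; blood sampled 1 h post-dose on day 1 and on day 5.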

Sequence of Cytochrome P450 2C9 (P11712 whole entry): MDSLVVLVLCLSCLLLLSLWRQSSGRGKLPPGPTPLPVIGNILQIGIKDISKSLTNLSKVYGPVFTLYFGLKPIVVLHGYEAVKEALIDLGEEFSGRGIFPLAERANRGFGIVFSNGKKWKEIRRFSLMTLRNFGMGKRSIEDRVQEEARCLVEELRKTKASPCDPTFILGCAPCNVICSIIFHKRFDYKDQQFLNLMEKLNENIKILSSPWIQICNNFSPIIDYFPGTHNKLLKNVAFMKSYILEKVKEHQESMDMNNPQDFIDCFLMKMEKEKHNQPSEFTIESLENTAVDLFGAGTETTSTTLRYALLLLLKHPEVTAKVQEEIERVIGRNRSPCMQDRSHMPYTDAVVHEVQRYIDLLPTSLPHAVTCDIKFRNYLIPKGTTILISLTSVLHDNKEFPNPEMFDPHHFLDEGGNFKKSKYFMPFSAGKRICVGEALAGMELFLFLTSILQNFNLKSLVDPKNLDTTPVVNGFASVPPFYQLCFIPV

In general, Ki refers to the equilibrium dissociation constant of an inhibitor or competing ligand from its target. Usually IC50 stands for the concentration needed to halve the response being measured. The pKi is −log10 of the Ki, conventionally taken in molar units. Usually solubility stands for how much of the substance goes into solution per volume. Broadly, the Kp is the ratio of the level in a tissue or fluid to that in plasma or blood. A word on the half-life: it is the time in which the quantity being followed falls by half. What is called bioavailability is the share of a dose that reaches the circulation, judged against a reference dose that is usually intravenous. Broadly, the clearance is a measure of how efficiently the substance is removed, as volume per time. In the case of `O=C([O-])c1cccc(Cc2cc(Cl)ccc2OCc2ccc(Cl)cc2F)n1.[Na+]`, the Vd in data set [1] turned out to be 2.1 L/kg. Also, the Ki in data set [2] is 0.01 µM. For the same compound, the IC50 in data set [3] is > 10 µM; in [14] it was 8 µM. In data set [4], this compound showed a pKi of 5.9. For the same compound, the Kb in data set [5] was 0.00794 µM. Besides, in data set [6], the concentration in solution (solubility at 0.5 h) came to 358 µg/mL. Moreover, in data set [7], the concentration at 12 h turned out to be 199 nM. For the same compound, in data set [8], the Papp A→B at 1 h was determined as 70 ×10⁻⁶ cm/s. The Kp at 1 h in [9] stood at 0.37; in [15], 0.41; in [16], 0.37. Also, the half-life in data set [10] is 1.1 h; in data set [11], 2.3 h. The concentration at 1 h came out at 627 nM in [12] and 2610 nM in [18]. Further, the bioavailability in data set [13] was 94%. In [17], this compound showed a clearance of 41 mL/min/kg.

Source of the values: ChEMBL document CHEMBL1138602, “Discovery of sodium 6-[(5-chloro-2-{[(4-chloro-2-fluorophenyl)methyl]oxy}phenyl)methyl]-2-pyridinecarboxylate (GSK269984A) an EP(1) receptor antagonist for the treatment of inflammatory pain” (Bioorg Med Chem Lett, 2009).
